These results are taken from ChEMBL document CHEMBL1165965, “Synthesis and structure-activity relationships of 1,2,3,4-tetrahydropyrido[2,3-b]pyrazines as potent and selective inhibitors of the anaplastic lymphoma kinase” (Bioorg Med Chem, 2010).

Usually inhibition stands for how much of the control response was suppressed.

The structures appear in SMILES notation.

For test [1], the target named is Calcium/calmodulin-dependent protein kinase type II subunit delta (Homo sapiens) (UniProt Q13557). In words: Inhibition of CAMK2D at 1 uM. Put shortly: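 Ambit KINOMEscan screen at a single concentration across a 250–400 kinase panel, recorded as percent inhibition. Selectivity was expressed as S(90), the fraction of kinases inhibited >90%.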
The target of test [2] is T1, Ephrin type-A receptor 1 (Homo sapiens) (UniProt P21709).
T1 sequence (whole entry): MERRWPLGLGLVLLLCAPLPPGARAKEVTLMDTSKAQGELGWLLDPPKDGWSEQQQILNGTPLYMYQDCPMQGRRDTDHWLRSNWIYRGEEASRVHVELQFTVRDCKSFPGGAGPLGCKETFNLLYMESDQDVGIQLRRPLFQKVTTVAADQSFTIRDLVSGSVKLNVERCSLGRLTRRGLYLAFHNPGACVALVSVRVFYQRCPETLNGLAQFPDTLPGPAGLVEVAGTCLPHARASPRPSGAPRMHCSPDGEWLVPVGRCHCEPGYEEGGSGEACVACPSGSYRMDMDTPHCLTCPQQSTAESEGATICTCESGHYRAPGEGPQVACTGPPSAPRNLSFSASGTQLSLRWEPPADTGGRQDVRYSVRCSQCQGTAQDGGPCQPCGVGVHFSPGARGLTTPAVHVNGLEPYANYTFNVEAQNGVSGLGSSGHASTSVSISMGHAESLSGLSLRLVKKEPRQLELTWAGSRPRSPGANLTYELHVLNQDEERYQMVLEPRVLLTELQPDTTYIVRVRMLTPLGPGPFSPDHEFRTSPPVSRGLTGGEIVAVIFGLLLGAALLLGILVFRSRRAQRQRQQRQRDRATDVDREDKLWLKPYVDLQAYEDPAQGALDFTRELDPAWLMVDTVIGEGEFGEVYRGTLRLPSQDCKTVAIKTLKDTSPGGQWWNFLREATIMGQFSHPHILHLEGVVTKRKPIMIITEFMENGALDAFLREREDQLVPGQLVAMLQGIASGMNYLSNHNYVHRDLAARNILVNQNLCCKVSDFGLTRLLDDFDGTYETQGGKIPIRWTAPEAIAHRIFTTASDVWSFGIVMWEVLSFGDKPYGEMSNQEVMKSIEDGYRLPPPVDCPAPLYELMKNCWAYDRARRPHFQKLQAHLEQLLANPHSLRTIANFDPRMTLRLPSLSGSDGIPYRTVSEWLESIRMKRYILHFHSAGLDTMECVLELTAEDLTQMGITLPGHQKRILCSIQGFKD
In words: Inhibition of EPHA1 at 1 uM. The essentials:
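Single-concentration screen using Ambit Bioscience KINOMEscan technology across a panel of 250–400 kinases. Per-kinase inhibition from this screen was summarized as S(90), the fraction of kinases inhibited by more than 90%.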

Test [3] deals with Serine/threonine-protein kinase Chk2 (Homo sapiens) (UniProt O96017). In words: Inhibition of CHEK2 at 1 uM.
The target in test [4] is Serine/threonine-protein kinase tousled-like 2 (Homo sapiens) (UniProt Q86UE8). The test is described as follows: Inhibition of TLK2 at 1 uM.
For test [5], the target named is T2, Phosphatidylinositol 5-phosphate 4-kinase type-2 beta (Homo sapiens) (UniProt P78356).
T2 sequence (whole entry): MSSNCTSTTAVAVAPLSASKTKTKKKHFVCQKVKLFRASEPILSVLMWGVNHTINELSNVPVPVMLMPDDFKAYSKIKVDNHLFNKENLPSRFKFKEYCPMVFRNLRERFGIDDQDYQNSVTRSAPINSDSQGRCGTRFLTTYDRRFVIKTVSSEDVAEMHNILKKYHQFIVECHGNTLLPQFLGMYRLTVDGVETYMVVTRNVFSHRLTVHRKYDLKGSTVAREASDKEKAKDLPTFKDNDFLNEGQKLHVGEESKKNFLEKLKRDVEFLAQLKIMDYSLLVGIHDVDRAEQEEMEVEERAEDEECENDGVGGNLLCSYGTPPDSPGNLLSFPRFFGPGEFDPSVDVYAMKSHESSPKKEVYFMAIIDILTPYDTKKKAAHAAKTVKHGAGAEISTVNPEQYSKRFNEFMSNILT
The test is described as follows: Inhibition of PIP5K2B at 1 uM.

Test [6] deals with T3, Serine/threonine-protein kinase Nek9 (Homo sapiens) (UniProt Q8TD19).
T3 sequence (whole entry): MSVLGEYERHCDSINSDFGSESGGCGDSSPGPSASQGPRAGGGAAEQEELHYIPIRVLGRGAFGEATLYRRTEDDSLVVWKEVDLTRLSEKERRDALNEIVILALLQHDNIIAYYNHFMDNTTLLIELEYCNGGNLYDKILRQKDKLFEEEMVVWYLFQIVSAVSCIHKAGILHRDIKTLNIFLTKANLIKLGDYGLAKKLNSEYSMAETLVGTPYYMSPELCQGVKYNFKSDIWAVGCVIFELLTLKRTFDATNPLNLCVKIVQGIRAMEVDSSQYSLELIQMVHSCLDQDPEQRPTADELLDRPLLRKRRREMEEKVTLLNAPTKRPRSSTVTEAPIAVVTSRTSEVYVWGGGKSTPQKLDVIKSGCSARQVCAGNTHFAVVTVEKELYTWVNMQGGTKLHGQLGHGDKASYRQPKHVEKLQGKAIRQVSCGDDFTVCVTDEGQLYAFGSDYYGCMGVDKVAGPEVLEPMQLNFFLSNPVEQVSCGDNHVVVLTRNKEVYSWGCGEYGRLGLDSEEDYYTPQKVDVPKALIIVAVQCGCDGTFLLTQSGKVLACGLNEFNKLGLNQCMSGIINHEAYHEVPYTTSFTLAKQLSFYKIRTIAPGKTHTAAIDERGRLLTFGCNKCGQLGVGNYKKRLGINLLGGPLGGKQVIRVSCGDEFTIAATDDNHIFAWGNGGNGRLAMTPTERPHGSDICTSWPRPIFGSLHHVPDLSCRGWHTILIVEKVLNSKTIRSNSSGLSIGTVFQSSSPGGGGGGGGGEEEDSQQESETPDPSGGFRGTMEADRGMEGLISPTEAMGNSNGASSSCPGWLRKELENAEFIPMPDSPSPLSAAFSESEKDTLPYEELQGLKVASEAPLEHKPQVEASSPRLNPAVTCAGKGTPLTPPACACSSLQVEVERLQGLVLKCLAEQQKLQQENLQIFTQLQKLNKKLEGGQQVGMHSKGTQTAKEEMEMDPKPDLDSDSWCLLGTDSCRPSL
In words: Inhibition of NEK9 at 1 uM.

Sequence of Calcium/calmodulin-dependent protein kinase type II subunit delta (Homo sapiens) (Q13557 whole entry): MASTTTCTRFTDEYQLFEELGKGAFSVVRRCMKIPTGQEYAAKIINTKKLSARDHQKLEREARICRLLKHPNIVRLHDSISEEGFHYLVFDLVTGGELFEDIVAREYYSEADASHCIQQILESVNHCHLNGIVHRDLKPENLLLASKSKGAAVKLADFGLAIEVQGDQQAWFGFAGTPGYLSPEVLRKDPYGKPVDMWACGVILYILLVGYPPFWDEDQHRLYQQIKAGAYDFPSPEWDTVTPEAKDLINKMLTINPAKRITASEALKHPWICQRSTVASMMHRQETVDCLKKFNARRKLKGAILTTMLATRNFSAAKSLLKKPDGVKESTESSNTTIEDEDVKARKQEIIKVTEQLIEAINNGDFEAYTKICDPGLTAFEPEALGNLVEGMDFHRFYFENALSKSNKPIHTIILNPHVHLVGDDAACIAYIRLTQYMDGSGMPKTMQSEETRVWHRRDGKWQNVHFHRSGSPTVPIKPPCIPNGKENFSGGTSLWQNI
Sequence of Serine/threonine-protein kinase Chk2 (Homo sapiens) (O96017 whole entry): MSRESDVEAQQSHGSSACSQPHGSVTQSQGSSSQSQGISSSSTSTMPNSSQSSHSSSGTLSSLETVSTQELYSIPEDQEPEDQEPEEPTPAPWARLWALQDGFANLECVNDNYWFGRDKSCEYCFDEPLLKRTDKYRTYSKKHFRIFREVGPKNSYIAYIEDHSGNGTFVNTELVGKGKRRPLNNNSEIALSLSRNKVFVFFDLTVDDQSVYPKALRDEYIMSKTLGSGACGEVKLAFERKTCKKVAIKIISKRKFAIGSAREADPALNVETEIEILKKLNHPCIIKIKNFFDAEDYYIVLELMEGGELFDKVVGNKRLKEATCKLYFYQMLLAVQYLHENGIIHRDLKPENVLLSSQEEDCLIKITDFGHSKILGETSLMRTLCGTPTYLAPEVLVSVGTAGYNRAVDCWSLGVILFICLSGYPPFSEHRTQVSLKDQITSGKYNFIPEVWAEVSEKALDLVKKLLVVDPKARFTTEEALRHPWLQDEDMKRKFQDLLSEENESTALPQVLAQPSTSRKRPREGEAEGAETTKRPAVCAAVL
Sequence of Serine/threonine-protein kinase tousled-like 2 (Homo sapiens) (Q86UE8 whole entry, looked up): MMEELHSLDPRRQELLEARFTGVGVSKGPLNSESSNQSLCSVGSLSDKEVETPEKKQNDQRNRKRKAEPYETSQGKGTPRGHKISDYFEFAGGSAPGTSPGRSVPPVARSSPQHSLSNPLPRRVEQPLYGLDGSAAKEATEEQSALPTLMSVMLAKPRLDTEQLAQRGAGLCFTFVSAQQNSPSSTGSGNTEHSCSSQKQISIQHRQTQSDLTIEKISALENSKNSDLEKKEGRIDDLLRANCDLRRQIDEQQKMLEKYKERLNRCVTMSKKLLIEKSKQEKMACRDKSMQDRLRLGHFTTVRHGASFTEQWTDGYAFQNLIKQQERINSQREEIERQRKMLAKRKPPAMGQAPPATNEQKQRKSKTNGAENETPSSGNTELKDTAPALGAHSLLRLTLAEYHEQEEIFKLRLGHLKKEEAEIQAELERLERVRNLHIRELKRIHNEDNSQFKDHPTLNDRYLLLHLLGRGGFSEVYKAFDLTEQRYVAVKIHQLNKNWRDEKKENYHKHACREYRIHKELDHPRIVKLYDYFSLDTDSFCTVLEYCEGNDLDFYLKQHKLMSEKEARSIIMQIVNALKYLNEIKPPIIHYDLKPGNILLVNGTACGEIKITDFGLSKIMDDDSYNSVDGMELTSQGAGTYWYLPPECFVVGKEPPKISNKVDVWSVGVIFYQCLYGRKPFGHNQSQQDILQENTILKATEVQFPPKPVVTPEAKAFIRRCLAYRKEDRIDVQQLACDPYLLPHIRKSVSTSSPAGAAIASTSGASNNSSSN

As to `FC(F)(F)c1ccc(Cl)cc1CN1CCNc2ncc(-c3ccnc(N4CCNCC4)c3)cc21`, the inhibition in test [1], in test [2], in test [3], in test [4], in test [5] and in test [6] was under 50% in each case.

For the molecule `CN1CCN(c2ccc(-c3cnc4c(c3)N(Cc3cc(Cl)ccc3Cl)CCN4)cn2)CC1`, the inhibition in test [1], in test [2], in test [3], in test [4], in test [5] and in test [6] was under 50% throughout.

For the molecule `COC1CCN(C(=O)c2ccc(-c3cnc4c(c3)N(Cc3cc(Cl)ccc3C(F)(F)F)CCN4)cc2)CC1`, the inhibition in test [1], in test [2], in test [4], in test [5] and in test [6] was under 50% throughout.

In the case of `O=C(c1ccc(-c2cnc3c(c2)N(Cc2cc(Cl)ccc2C(F)(F)F)CCN3)cc1)N1CCCCC1`, the inhibition in test [1], in test [2], in test [4], in test [5] and in test [6] was under 50% in each case.

For `O=C(O)c1ccc(-c2cnc3c(c2)N(Cc2cc(Cl)ccc2C(F)(F)F)CCN3)cc1`, the inhibition in test [1], in test [2], in test [4], in test [5] and in test [6] was under 50% each time.

In the case of `CN1CCN(c2ccc(-c3cnc4c(c3)N(Cc3cc(F)ccc3F)CCN4)cn2)CC1`, the inhibition in test [1] was under 50%; in test [2], 62.1%; in test [3], under 50%; in test [4], under 50%; in test [5], under 50%; in test [6], under 50%.

Consider `O=C(c1ccc(-c2cnc3c(c2)N(Cc2cc(Cl)ccc2C(F)(F)F)CCN3)cc1)N1CCC(N2CCCC2)CC1`, for which the inhibition in test [1] was under 50%; in test [2], 81%; in test [4], under 50%; in test [5] it was under 50%; in test [6], under 50%.

For `CN1CCN(c2ccc(-c3cnc4c(c3)N(Cc3c(F)ccc(F)c3Cl)CCN4)cn2)CC1`, the inhibition in test [1], in test [2], in test [3], in test [4], in test [5] and in test [6] was under 50% in each case.

As to `CC(=O)N1CCN(c2cc(-c3cnc4c(c3)N(Cc3cc(Cl)ccc3C(F)(F)F)CCN4)ccn2)CC1`, the inhibition in test [1], in test [2], in test [3], in test [4], in test [5] and in test [6] was under 50% each time.

On to `CN1CCN(c2ccc(-c3cnc4c(c3)N(Cc3cc(Cl)ccc3C(F)(F)F)CCN4)cn2)CC1`, for which the inhibition in test [1], in test [2], in test [3], in test [4], in test [5] and in test [6] was under 50% each time.
